Source: PMC9303924 (Proceedings of the National Academy of Sciences of the …, 2022)
pKd: −log10 of the molar value. Entries after “also recorded” stand apart in the source; their conditions may differ. Where two headings read alike, the source gives them in different places.

Key:
[1] = test system: McpA/TlpA receptor chimeras in SQR9Δ8mcp; assay: Chemotaxis of McpA receptor chimera strains compared; format: cell-based, Bacillus velezensis SQR9; conditions: strains with chimeras McpA_distal (M1) and McpA_proximal (M2)
Outline: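 Chimeric receptors (McpA or TlpA LBD modules swapped) integrated at amyE of SQR9Δ8mcp; strains grown at 30 °C in low-salt LB. Microfluidic SlipChip run with 13 parallel units as duplicates: channels BSA-coated (10 mg/mL, 5 min); compound, cells and buffer in top, middle and bottom wells; 30 min in the dark. Cells counted by fluorescence microscopy; I30 = Ne/(Ne+Nc); attraction when above 0.6.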

[2] = test system: McpA-LBD; conditions: cited from earlier work
[3] = biological target: T1, McpA-LBD (A36-L277) (Bacillus velezensis, UniProt A7Z835); assay: Biolayer interferometry; format: binding, Bacillus velezensis SQR9
T1 sequence (A7Z835 36-277): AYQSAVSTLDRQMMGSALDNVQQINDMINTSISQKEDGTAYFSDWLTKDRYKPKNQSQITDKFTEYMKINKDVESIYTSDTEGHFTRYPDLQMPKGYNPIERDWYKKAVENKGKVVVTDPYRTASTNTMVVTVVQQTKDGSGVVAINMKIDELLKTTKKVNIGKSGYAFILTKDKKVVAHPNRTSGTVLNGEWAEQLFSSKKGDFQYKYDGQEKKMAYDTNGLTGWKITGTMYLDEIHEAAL

[4] = biological target: T1, McpA-LBD (A36-L277); assay: Surface plasmon resonance; format: binding, Bacillus velezensis SQR9; conditions: SPR, compounds at 200 μM and 2 mM
[5] = test system: McpA-LBD; conditions: cited from earlier work; remark: listed apart in the source

| McpA-LBD module on which chemotaxis relies [1] | SMILES | interaction with McpA-LBD observed ([3]; BLI) | other results |
| --- | --- | --- | --- |
| sensed by the membrane-proximal module | N[C@@H](CC(=O)O)C(=O)O [Aspartic acid] |  | direct binding to McpA-LBD [2]: direct binding |
| sensed by the membrane-proximal module | O=C(O)CC(O)(CC(=O)O)C(=O)O [Citric acid] |  | direct binding to McpA-LBD [2]: direct binding |
|  | C[C@H](O)[C@@H](O)[C@@H](O)[C@H](O)C=O [Fucose] | interaction; also recorded: directly bound | binding to McpA-LBD [4]: binding for all ligands, except for serine and fucose |
|  | O=C[C@H](O)[C@@H](O)[C@@H](O)[C@H](O)CO [Galactose] |  | direct binding to McpA-LBD [5]: no direct binding |
| sensed by the membrane-proximal module | N[C@@H](CCC(=O)O)C(=O)O [Glutamic acid] |  |  |
| sensed by the membrane-proximal module | O=C(O)CC(O)C(=O)O (stereo not shown) [Malic acid] |  |  |
|  | OC[C@H]1OC(O)[C@@H](O)[C@@H](O)[C@@H]1O (stereo partly shown) [Mannose] | interaction |  |
| sensed by the membrane-proximal module | O=C(O)C(=O)O [Oxalic acid] |  |  |
|  | OC[C@@H](O)[C@@H](O)[C@@H](O)CO [Ribitol] | interaction; also recorded: directly bound | pKd [3]: 5.36 |
|  | O=C[C@H](O)[C@H](O)[C@H](O)CO [Ribose] | interaction; also recorded: directly bound | pKd ([3]; BLI, McpA-LBD (A36-L277), 25 °C, 1:1 binding model): 5.71 |
|  | N[C@@H](CO)C(=O)O [Serine] |  | binding to McpA-LBD [4]: binding for all ligands, except for serine and fucose |
| sensed by the membrane-proximal module | O=C(O)CCC(=O)O [Succinic acid] |  |  |
| sensed by the membrane-proximal module | N[C@@H](Cc1ccc(O)cc1)C(=O)O [Tyrosine] | interaction |  |
